The record followed here is ChEMBL document CHEMBL1165853, “Hybrids of 3alpha-methoxyserrat-14-en-21beta-ol (PJ-1) and 3beta-methoxyserrat-14-en-21beta-ol (PJ-2) and various anti-oxidants as cancer chemopreventive agents” (Eur J Med Chem, 2010).

SMILES strings stand for the structures. Activity calls are given as the source filed them. The rule behind the calls is not given here.

A short description of data set [1]: Cytotoxicity against human Raji cells assessed as cell viability at 1000 molar ratio by trypan blue staining method. The data set is classed as cell-based. The following applies: read-out: Activity. The gist of the method: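 Viability was measured by trypan blue staining of Raji cells after the 48 h, 37 °C EBV-EA induction run (n-butyric acid 4 mmol plus TPA 32 pmol), with compound at 1000 mol ratio/32 pmol TPA.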

The nature of data set [2]: Inhibition of TPA-induced EBV-early antigen activation in human Raji cells assessed as EA activation after 48 hrs. Type of data set: cell-based, human gammaherpesvirus 4. In outline:
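Raji cells (EBV genome-carrying, virus non-producer Burkitt's lymphoma line; RPMI-1640 with 10% FBS) were seeded at 1×10⁶/mL and held 48 h at 37 °C with n-butyric acid (4 mmol), TPA (32 pmol) and test agent at 1000, 500, 100 or 10 mol ratio/32 pmol TPA. EA-positive cells were scored by indirect immunofluorescence with NPC patient serum, counting ≥500 cells, in triplicate. Results are expressed relative to the butyrate+TPA control (100%), and IC50 is given as mol ratio/32 pmol TPA.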

Data set [3] relates to Mus musculus. Put plainly: Inhibition of DMBA-induced/TPA-promoted carcinogenesis in ICR mouse assessed as reduction of mouse bearing papillomas length at 85 nmol administered 1 hr before TPA treatment measured after 20 weeks. Type of data set: functional. The gist of the method: (§1)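 In the two-stage mouse skin carcinogenesis model, DMBA was the initiator and TPA the promoter, and test agent was given at 85 nmol alongside DMBA/TPA. Papilloma-bearing mice (%), papillomas per mouse, and tumor length and width were followed through week 20 against a DMBA/TPA-only group.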

The test system of data set [4] is Mus musculus. Put plainly: Inhibition of DMBA-induced/TPA-promoted carcinogenesis in ICR mouse assessed as reduction of mouse bearing papillomas at 85 nmol administered 1 hr before TPA treatment measured after 10 to 15 weeks. The data set is classed as functional. The gist of the method: as §1
In data set [5] the test system is Mus musculus. Put plainly: Inhibition of DMBA-induced/TPA-promoted carcinogenesis in ICR mouse assessed as reduction of mouse bearing papillomas at 85 nmol administered 1 hr before TPA treatment measured after 20 weeks. Type of data set: functional. In outline:
as §1

For data set [6], the species on record is Mus musculus. As to the kind of experiment: Toxicity in ICR mouse assessed as lesional damage. Type of data set: organism-based. The settings on record: in vivo.
The species entered for data set [7] is Mus musculus. As to the kind of experiment: Toxicity in ICR mouse assessed as inflammation. The data set is classed as organism-based. The settings on record: in vivo.
For data set [8], the system named is Mus musculus. Put plainly: Inhibition of DMBA-induced/TPA-promoted carcinogenesis in ICR mouse assessed as reduction of mouse bearing papillomas width at 85 nmol administered 1 hr before TPA treatment measured after 20 weeks. The data set is classed as functional. In outline: as §1
Data set [9] deals with Mus musculus. Put plainly: Inhibition of DMBA-induced/TPA-promoted carcinogenesis in ICR mouse assessed as reduction of mouse bearing papillomas number at 85 nmol administered 1 hr before TPA treatment measured after 20 weeks. Type of data set: functional. The gist of the method: as §1
The species entered for data set [10] is Mus musculus. Put plainly: Toxicity in ICR mouse assessed as change in body weight. Type of data set: organism-based. The settings on record: in vivo.

Regarding `CO[C@H]1CC[C@@]2(C)[C@@H](CC[C@@]3(C)CC4=CC[C@H]5C(C)(C)[C@H](OC(=O)NS(=O)(=O)c6ccc(C)cc6)CC[C@]5(C)[C@H]4CC[C@@H]32)C1(C)C`, the viability at 1000 molar ratio in [1] amounted to 60%. Besides, in [2], the IC50 came out at 461 molar ratio.
The corresponding values for `COc1cc(/C=C/C(O)/C=C(O)/C=C/c2ccc(OC(=O)CCC(=O)O[C@@H]3CC[C@]4(C)[C@H]5CC[C@H]6[C@@](C)(CC[C@H]7C(C)(C)[C@@H](OC)CC[C@@]76C)CC5=CC[C@H]4C3(C)C)c(OC)c2)ccc1O` (stereo partly drawn) are 60% and 460 molar ratio.
In the case of `CO[C@@H]1CC[C@@]2(C)[C@@H](CC[C@@]3(C)CC4=CC[C@H]5C(C)(C)[C@H](OC(=O)CCC(=O)Oc6ccc(-c7oc8cc(O)cc(O)c8c(=O)c7O)cc6O)CC[C@]5(C)[C@H]4CC[C@@H]32)C1(C)C`, the viability at 1000 molar ratio in data set [1] was determined as 60%. Also, the Activity was 28 mm in the data set with Mus musculus [3]; “Non-toxic” in the data set filed under Mus musculus [6]; “Non-toxic” in the data set listed under Mus musculus [7]; 25 mm in the data set with Mus musculus [8]; “Non-toxic” in the data set filed under Mus musculus [10]. Besides, the “inhibition (INH)” value with Mus musculus [4] is 26.6%; with Mus musculus [5], 73.3%. Moreover, in data set [2], the IC50 came out at 350 molar ratio. Besides, in the data set on Mus musculus [9], the inhibition entry was “Active”.
In the case of `CO[C@H]1CC[C@@]2(C)[C@@H](CC[C@@]3(C)CC4=CC[C@H]5C(C)(C)[C@H](OC(=O)CCC(=O)Oc6coc(CO)cc6=O)CC[C@]5(C)[C@H]4CC[C@@H]32)C1(C)C`, the viability at 1000 molar ratio in data set [1] came to 70%. In data set [2], the IC50 is recorded as 371 molar ratio.
Consider `CO[C@H]1CC[C@@]2(C)[C@@H](CC[C@@]3(C)CC4=CC[C@H]5C(C)(C)[C@H](OC(N)=O)CC[C@]5(C)[C@H]4CC[C@@H]32)C1(C)C`, for which, in data set [1], the viability at 1000 molar ratio turned out to be 60%. Besides, the IC50 in [2] was 470 molar ratio.
For `COc1cc(/C=C/C(=O)CC(O)/C=C/c2ccc(OC(=O)CC(=O)O[C@@H]3CC[C@]4(C)[C@H]5CC[C@H]6[C@@](C)(CC[C@H]7C(C)(C)[C@@H](OC)CC[C@@]76C)CC5=CC[C@H]4C3(C)C)c(OC)c2)ccc1OC(=O)CC(=O)O[C@@H]1CC[C@]2(C)[C@H]3CC[C@H]4[C@@](C)(CC[C@H]5C(C)(C)[C@@H](OC)CC[C@@]54C)CC3=CC[C@H]2C1(C)C` (stereo partly drawn), in that order: 60% and 338 molar ratio.
On to `CO[C@H]1CC[C@@]2(C)[C@@H](CC[C@@]3(C)CC4=CC[C@H]5C(C)(C)[C@H](OC(=O)Nc6ccccc6Cl)CC[C@]5(C)[C@H]4CC[C@@H]32)C1(C)C`, for which the viability at 1000 molar ratio in data set [1] was determined as 50%. Moreover, the IC50 in [2] stood at 468 molar ratio.
The corresponding values for `CO[C@H]1CC[C@@]2(C)[C@@H](CC[C@@]3(C)CC4=CC[C@H]5C(C)(C)[C@H](OC(=O)CCl)CC[C@]5(C)[C@H]4CC[C@@H]32)C1(C)C` are 60% and 473 molar ratio.
Turning to `COc1cc(/C=C/C(O)=C/C(O)/C=C/c2ccc(OC(=O)CCC(=O)O[C@@H]3CC[C@]4(C)[C@H]5CC[C@H]6[C@@](C)(CC[C@H]7C(C)(C)[C@@H](OC)CC[C@@]76C)CC5=CC[C@H]4C3(C)C)c(OC)c2)ccc1OC(=O)CCC(=O)O[C@@H]1CC[C@]2(C)[C@H]3CC[C@H]4[C@@](C)(CC[C@H]5C(C)(C)[C@@H](OC)CC[C@@]54C)CC3=CC[C@H]2C1(C)C` (stereo partly drawn), in data set [1], the viability at 1000 molar ratio is 60%. Also, the IC50 in data set [2] came to 395 molar ratio.
As to `COc1cc(/C=C/C(O)/C=C(O)/C=C/c2ccc(OC(=O)CC(=O)O[C@@H]3CC[C@]4(C)[C@H]5CC[C@H]6[C@@](C)(CC[C@H]7C(C)(C)[C@@H](OC)CC[C@@]76C)CC5=CC[C@H]4C3(C)C)c(OC)c2)ccc1O` (stereo partly drawn), the viability at 1000 molar ratio in data set [1] came out at 60%. In data set [2], the IC50 was determined as 358 molar ratio.
The corresponding values for `COc1cc(/C=C/C(O)/C=C(O)/C=C/c2ccc(OC(=O)CC(=O)O[C@@H]3CC[C@]4(C)[C@H]5CC[C@H]6[C@@](C)(CC[C@H]7C(C)(C)[C@H](OC)CC[C@@]76C)CC5=CC[C@H]4C3(C)C)c(OC)c2)ccc1O` (stereo partly drawn) are 60% and 354 molar ratio.
As for `CC1(C)CC[C@]2(C(=O)O)CC[C@]3(C)C(=CC[C@@H]4[C@@]5(C)CC[C@H](O)C(C)(C)[C@@H]5CC[C@]43C)[C@@H]2C1` [OLEANOLIC_ACID], the IC50 in [2] is recorded as 449 molar ratio.
For the compound `CO[C@H]1CC[C@@]2(C)[C@@H](CC[C@@]3(C)CC4=CC[C@H]5C(C)(C)[C@H](OC(=S)Nc6ccccc6)CC[C@]5(C)[C@H]4CC[C@@H]32)C1(C)C`, the viability at 1000 molar ratio in [1] came to 60%. In addition, the IC50 in data set [2] worked out at 460 molar ratio.
For `CO[C@H]1CC[C@@]2(C)[C@@H](CC[C@@]3(C)CC4=CC[C@H]5C(C)(C)[C@H](OC(=O)Nc6ccccc6)CC[C@]5(C)[C@H]4CC[C@@H]32)C1(C)C`, in that order: 60% and 459 molar ratio.
The corresponding values for `CO[C@@H]1CC[C@@]2(C)[C@@H](CC[C@@]3(C)CC4=CC[C@H]5C(C)(C)[C@H](OC(=O)CCC(=O)Oc6coc(CO)cc6=O)CC[C@]5(C)[C@H]4CC[C@@H]32)C1(C)C` are 70% and 370 molar ratio.
On to `COc1cc(/C=C/C(O)=C/C(O)/C=C/c2ccc(OC(=O)CC(=O)O[C@@H]3CC[C@]4(C)[C@H]5CC[C@H]6[C@@](C)(CC[C@H]7C(C)(C)[C@H](OC)CC[C@@]76C)CC5=CC[C@H]4C3(C)C)c(OC)c2)ccc1OC(=O)CC(=O)O[C@@H]1CC[C@]2(C)[C@H]3CC[C@H]4[C@@](C)(CC[C@H]5C(C)(C)[C@H](OC)CC[C@@]54C)CC3=CC[C@H]2C1(C)C` (stereo partly drawn), for which the viability at 1000 molar ratio in data set [1] is 60%. In data set [2], the IC50 amounted to 335 molar ratio.
The corresponding values for `COc1cc(/C=C/C(O)/C=C(O)/C=C/c2ccc(OC(=O)CCC(=O)O[C@@H]3CC[C@]4(C)[C@H]5CC[C@H]6[C@@](C)(CC[C@H]7C(C)(C)[C@H](OC)CC[C@@]76C)CC5=CC[C@H]4C3(C)C)c(OC)c2)ccc1O` (stereo partly drawn) are 60% and 393 molar ratio.
For `COc1cc(/C=C/C(O)=C/C(O)/C=C/c2ccc(OC(=O)CCC(=O)O[C@@H]3CC[C@]4(C)[C@H]5CC[C@H]6[C@@](C)(CC[C@H]7C(C)(C)[C@H](OC)CC[C@@]76C)CC5=CC[C@H]4C3(C)C)c(OC)c2)ccc1OC(=O)CCC(=O)O[C@@H]1CC[C@]2(C)[C@H]3CC[C@H]4[C@@](C)(CC[C@H]5C(C)(C)[C@H](OC)CC[C@@]54C)CC3=CC[C@H]2C1(C)C` (stereo partly drawn), in data set [1], the viability at 1000 molar ratio was found to be 60%. For the same compound, the IC50 in data set [2] was 462 molar ratio.
On to `CO[C@H]1CC[C@@]2(C)[C@@H](CC[C@@]3(C)CC4=CC[C@H]5C(C)(C)[C@H](OC(=O)CCC(=O)Oc6ccc(-c7oc8cc(O)cc(O)c8c(=O)c7O)cc6O)CC[C@]5(C)[C@H]4CC[C@@H]32)C1(C)C`, for which the viability at 1000 molar ratio in data set [1] was found to be 60%. In addition, the Activity with Mus musculus [3] is reported as 26 mm; in the data set filed under Mus musculus [6] it was “Non-toxic”; in the data set listed under Mus musculus [7], “Non-toxic”; in the data set on Mus musculus [8], 24 mm; in the data set listed under Mus musculus [10] it was “Non-toxic”. Moreover, the figures for the “inhibition (INH)” value in the data set on Mus musculus [4] and in the data set on Mus musculus [5] were 20% and 86.6%, respectively. In addition, in data set [2], the IC50 was found to be 330 molar ratio. Also, the papillomas per mouse in the data set on Mus musculus [9] amounted to 4.7 papillomas/mouse.
